Data on three compounds can be found in ChEMBL document CHEMBL1130028, “A comparison of structure-activity relationships between spermidine and spermine analogue antineoplastics” (J Med Chem, 1997).

Data set [1] can be described thus: Effect on ornithine decarboxylase (ODC) tested at 1 uM at 4 hour in L1210 cells. Type of data set: functional, Mus musculus. In a few lines:
(§1)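 L1210 cells were exposed to 1 μM analogue, for 4 h (ODC) or 6 h (AdoMetDC). Activity was measured as 14CO2 released from [14C]carboxyl-labelled L-ornithine (ODC) or S-adenosyl-L-methionine (AdoMetDC) and given as percent of untreated control. Each run included DEHSPM-treated positive controls. Values are the mean of at least three experiments.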

The subject of data set [2] is L1210. The experiment in a line: Percentage of putrescine after 48 hr exposure to the compound (10 uM ) in L1210 cells. Type of data set: functional, Mus musculus. In a few lines: (§2)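 Log-phase L1210 cells were treated for 48 h with analogue at two concentrations. Cells were washed twice in cold RPMI-1640 and extracted with 0.6 N HClO4. Putrescine, spermidine and spermine were quantified by HPLC of dansyl derivatives and given as percent of untreated controls. Runs were in triplicate with untreated controls.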

The test system of data set [3] is L1210. The data set can be described thus: Percentage of spermidine after 48 hr of exposure to the compound (10 uM ) in L1210 cells. Type of data set: functional, Mus musculus. In short, it runs like this: as §2
The test system of data set [4] is L1210. The experiment in a line: Percentage of spermidine after 48 hr of exposure to the compound (2 uM ) in L1210 cells. Type of data set: functional, Mus musculus. In short, it runs like this: as §2
Data set [5] concerns L1210. The experiment in a line: Intracellular levels in L1210 cells following 500 uM exposure. Type of data set: functional, Mus musculus. In short, it runs like this: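 L1210 cells were grown 48 h in medium containing 500 μM analogue. Cellular contents were analysed by HPLC of dansyl derivatives and given as pmol/10^6 cells, as parent drug and metabolites with the % of total drug in the cell.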

Data set [6] has as its system L1210. The experiment in a line: Percentage of putrescine after 48 hr exposure to the compound (2 uM ) in L1210 cells. Type of data set: functional, Mus musculus. In a few lines:
as §2

Data set [7] concerns L1210. The data set can be described thus: Growth inhibitory activity against L1210 cells (48h). Type of data set: functional, cell-based. As to conditions: Mus musculus, L1210, 48 h. In short, it runs like this: (§3)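 Murine L1210 leukemia cells were kept in log growth in RPMI-1640 with 10% fetal calf serum or NuSerum, HEPES-MOPS buffer and 1 mM aminoguanidine. IC50 is the concentration giving 50% of untreated control growth, as the mean of at least two experiments.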

The subject of data set [8] is L1210. The data set can be described thus: Growth inhibitory activity against L1210 cells (96h). Type of data set: functional, cell-based. To be noted: Mus musculus, L1210, 96 h. In a few lines: as §3
For data set [9], the target named is Spermidine/spermine N(1)-acetyltransferase (SAT) (Mus musculus) (UniProt Q6P8J2+P48026). The experiment in a line: Effect on Spermidine/Spermine-Acetyltransferase (SSAT ) at 10 uM at 48 hour in L1210 cells. Type of data set: functional, cell-based. In short, it runs like this: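 L1210 cells were exposed to 10 μM triamine for 48 h. SSAT activity was taken as [14C]N1-acetylspermidine formed from spermidine and [14C]acetyl-CoA, given as percent of untreated control. DENSPM-treated cells served as positive control. Values are the mean of at least three experiments.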

Data set [10] can be described thus: Binding affinity values for polyamine transporter was determined.
Data set [11] addresses T1, S-adenosylmethionine decarboxylase proenzyme 1 (Mus musculus) (UniProt P0DMN7).
T1 sequence (whole entry): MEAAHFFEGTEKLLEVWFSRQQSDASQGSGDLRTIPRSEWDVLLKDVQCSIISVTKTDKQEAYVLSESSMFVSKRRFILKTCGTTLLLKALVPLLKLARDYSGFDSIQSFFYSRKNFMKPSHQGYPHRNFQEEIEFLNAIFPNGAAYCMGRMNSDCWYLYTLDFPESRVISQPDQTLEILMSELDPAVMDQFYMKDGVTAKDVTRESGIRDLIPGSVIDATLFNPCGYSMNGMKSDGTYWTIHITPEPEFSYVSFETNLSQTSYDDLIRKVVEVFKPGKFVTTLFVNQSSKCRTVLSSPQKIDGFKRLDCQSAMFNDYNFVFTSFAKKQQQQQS
The data set can be described thus: Effect on S-Adenosyl-methionine decarboxylase (AdoMetDC) tested at 1 uM at 6 hour in L1210 cells. Type of data set: functional, cell-based. In a few lines: as §1

The subject of data set [12] is L1210. The experiment in a line: Percentage of spermine after 48 hr exposure to the compound (500(150)uM ) in L1210 cells. Type of data set: functional, Mus musculus. In a few lines:
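Log-phase murine L1210 leukemia cells (RPMI-1640, 10% fetal calf serum or NuSerum, HEPES-MOPS buffer, 1 mM aminoguanidine) exposed 48 h to analogue at two concentrations. Cells washed twice in cold RPMI-1640 and extracted with 0.6 N HClO4. Spermine in extracts quantified by HPLC of DANSYL derivatives and expressed as percent of untreated controls. Triplicate flasks per condition.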

Data set [13] concerns L1210. The data set can be described thus: Percentage of spermine after 48 hr exposure to the compound (100(30)uM ) in L1210 cells. Type of data set: functional, Mus musculus. In short, it runs like this:
as §2

The test system of data set [14] is L1210. The data set can be described thus: Percentage of putrescine after 48 hr exposure to the compound (100(30)uM ) in L1210 cells. Type of data set: functional, Mus musculus. In short, it runs like this: as §2
Data set [15] concerns L1210. The experiment in a line: Percentage of spermidine after 48 hr of exposure to the compound (100(30)uM ) in L1210 cells. Type of data set: functional, Mus musculus. In short, it runs like this: as §2
For data set [16], the system named is L1210. The data set can be described thus: Percentage of spermidine after 48 hr of exposure to the compound (500(150)uM ) in L1210 cells. Type of data set: functional, Mus musculus. In a few lines:
as §2

Data set [17] relates to L1210. The data set can be described thus: Percentage of putrescine after 48 hr exposure to the compound (500(150)uM ) in L1210 cells. Type of data set: functional, Mus musculus. In a few lines:
as §2

Data set [18] can be described thus: The chronic lethal dose administered as intraperitoneal injection. Type of data set: ADME. To be noted: mouse, ip. In short, it runs like this:
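Female CD-1 mice, 10–12 weeks old. Analogue given as hydrochloride salt by ip injection three times daily for 6 days (18 doses). Appetite, weight and appearance monitored daily, and lethality scored 10 days after the final dose.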

Data set [19] relates to L1210. The experiment in a line: Percentage of putrescine after 48 hr exposure to the compound (15(1.5)uM ) in L1210 cells. Type of data set: functional, Mus musculus. In a few lines:
as §2

Data set [20] has as its system L1210. The experiment in a line: Percentage of spermidine after 48 hr of exposure to the compound (15(1.5)uM ) in L1210 cells. Type of data set: functional, Mus musculus. In short, it runs like this: as §2
Data set [21] has as its system L1210. The experiment in a line: Percentage of spermidine after 48 hr of exposure to the compound (3(0.3)uM ) in L1210 cells. Type of data set: functional, Mus musculus. In a few lines:
as §2

The test system of data set [22] is L1210. The experiment in a line: Percentage of spermine after 48 hr exposure to the compound (15(1.5)uM ) in L1210 cells. Type of data set: functional, Mus musculus. In a few lines:
as §2

Data set [23] concerns L1210. The experiment in a line: Percentage of spermine after 48 hr exposure to the compound (3(0.3)uM ) in L1210 cells. Type of data set: functional, Mus musculus. In short, it runs like this: as §2
In data set [24] the test system is L1210. The experiment in a line: Percentage of putrescine after 48 hr exposure to the compound (3(0.3)uM ) in L1210 cells. Type of data set: functional, Mus musculus. In a few lines: as §2

Sequence of Spermidine/spermine N(1)-acetyltransferase (SAT) (Mus musculus) (P48026 whole entry, looked up): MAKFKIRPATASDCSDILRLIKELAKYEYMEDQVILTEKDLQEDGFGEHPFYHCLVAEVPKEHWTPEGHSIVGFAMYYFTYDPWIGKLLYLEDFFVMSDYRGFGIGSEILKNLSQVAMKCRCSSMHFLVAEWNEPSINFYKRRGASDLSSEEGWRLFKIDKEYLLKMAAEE
Sequence of Spermidine/spermine N(1)-acetyltransferase (SAT) (Mus musculus) (Q6P8J2 whole entry, looked up): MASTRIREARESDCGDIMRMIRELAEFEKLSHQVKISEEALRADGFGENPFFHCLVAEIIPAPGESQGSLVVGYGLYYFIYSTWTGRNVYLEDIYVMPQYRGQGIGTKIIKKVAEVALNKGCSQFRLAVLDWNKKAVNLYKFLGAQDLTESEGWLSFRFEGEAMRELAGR

What is called IC50 is the concentration that inhibits the measured activity by half. Low readings indicate higher potency, high ones lower potency. One may read the Ki as a dissociation constant, usually derived from enzyme kinetics or from competition with a known ligand. `CNCCCCCNCCCCNC` displayed an ODC in data set [1] of 56%. Also, the Polyamine is listed as 0% in the data set on L1210 [2], 18% in the data set with L1210 [3], 33% in the data set on L1210 [4] and 0% with L1210 [6]. Further, in the data set on L1210 [5], the “Picoequivalents of amine/10e6 cells” value was 20810. For the same compound, the half-maximal inhibitory concentration (IC50) with L1210 [7] was 2 µM; in the data set on L1210 [8] it was 120 nM. This compound also gave an SSAT in [9] of 130%. The Ki in data set [10] amounted to 21 µM. For the same compound, the AdoMetDC in data set [11] is 71%.
As usually defined, the LD50 is the dose expected to kill half of the subjects tested. Low readings indicate a more toxic substance, high ones a less toxic substance. Turning to `CCNCCCCNCCCNCC`, the Polyamine in the data set on L1210 [12] was determined as 55%; in the data set with L1210 [13], 74%; in the data set with L1210 [14], 0%; in the data set with L1210 [15], 5%; with L1210 [16] it was 0%; in the data set with L1210 [17] it was 0%. For the same compound, the ODC in data set [1] is listed as 30%. The “Picoequivalents of amine/10e6 cells” value in the data set with L1210 [5] was 14050. The values for the 50% inhibitory concentration (IC50) with L1210 [7] and in the data set on L1210 [8] were 100 µM and 700 nM, respectively. For the same compound, the SSAT in [9] was found to be 1380%. Affinity in data set [10] was put at a Ki of 19 µM. Moreover, in data set [18], the LD50 came out at 426 mg/kg/day. The AdoMetDC in data set [11] was found to be 68%.
As to `CCNCCCCCNCCCCNCC`, in [1], the ODC is given as 100%. In addition, the Polyamine in the data set on L1210 [19] is listed as 0%; in the data set on L1210 [20], 18%; in the data set on L1210 [21], 47%; with L1210 [22] it was 98%; in the data set on L1210 [23], 99%; in the data set on L1210 [24], 0%. Moreover, the “Picoequivalents of amine/10e6 cells” value with L1210 [5] was determined as 14590. The IC50 in the data set on L1210 [7] amounted to 4.5 µM; in the data set with L1210 [8], 200 nM. In data set [9], the SSAT was 120%. The Ki in data set [10] came out at 64 µM. In data set [18], the median lethal dose (LD50) was 375 mg/kg/day. The same compound registered an AdoMetDC in [11] of 70%.
